In ChEMBL document CHEMBL3580591, “Effect of Apigenin on Leishmania amazonensis Is Associated with Reactive Oxygen Species Production Followed by Mitochondrial Dysfunction” (J Nat Prod, 2015):
pIC50: −log10 of the molar value. The source made the active and inactive calls. The rule behind the calls is not given here.

Tests used:
Leishmania amazonensis [1] = test: Induction of ultrastructural alterations in Leishmania amazonensis MHOM/BR/75/LTB0016 promastigotes assessed as concentric membrane structures formation inside organelle at 12 to 96 uM incubated for 24 hrs by transmission electron microscopy; type: functional, organism-based
In short: (§1)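 Promastigotes (5 × 10^6 cells/mL) were treated for 24 h at 26 °C in Schneider medium with compound at 12, 24 or 96 μM. They were fixed in 2.5% glutaraldehyde in 0.1 M cacodylate (pH 7.2) for 40 min and postfixed in 1% OsO4, 0.8% potassium ferricyanide and 2.5 mM CaCl2 for 20 min. Cells were acetone-dehydrated and resin-embedded. Ultrathin sections were stained with uranyl acetate and lead citrate and examined by transmission electron microscopy.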

Leishmania amazonensis [2] = test: Antiparasitic activity against Leishmania amazonensis MHOM/BR/75/LTB0016 promastigotes assessed as inhibition of cellular proliferation at 96 uM incubated for 24 hrs in presence of 300 uM NAC by Neubauer chamber based assay; type: functional, organism-based
In short: (§2)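 Promastigotes were preincubated with GSH, GSSG or NAC (300 μM final, in PBS) and then grown 24 h at 26 °C in Schneider medium with 96 μM compound (in DMSO) or vehicle (0.2% DMSO). Proliferation was counted in a Neubauer chamber. Mean ± SE of three experiments.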

Leishmania amazonensis [3] = test: Antiparasitic activity against Leishmania amazonensis MHOM/BR/75/LTB0016 promastigotes assessed as inhibition of cellular proliferation at 96 uM incubated for 24 hrs by Neubauer chamber based assay; type: functional; conditions: MHOM/BR/75/LTB0016, 24 h
In short: (§3)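 Strain MHOM/BR/75/LTB0016 promastigotes were grown at 26 °C in Schneider medium (pH 7.2) with 10% heat-inactivated FCS, penicillin and streptomycin. They were seeded at 1.0 × 10^6 cells/mL with compound (3−96 μM) or DMSO vehicle (0.2% final) for 24 h at 26 °C. Density was counted in a Neubauer chamber. IC50 came from logarithmic regression. Mean ± SE of three experiments.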

Leishmania amazonensis [4] = test: Induction of ultrastructural alterations in Leishmania amazonensis MHOM/BR/75/LTB0016 promastigotes assessed as rupture of trans-Golgi network at 24 uM incubated for 24 hrs by transmission electron microscopy
Leishmania amazonensis [5] = test: Induction of intracellular ROS generation in Leishmania amazonensis MHOM/BR/75/LTB0016 promastigotes at 96 uM incubated for 24 hrs in presence of NAC by H2DCFDA dye based assay; type: functional, organism-based
In short: (§4)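 Cultures held GSH, GSSG or NAC (300 μM final, in PBS) together with 96 μM compound or 0.2% DMSO for 24 h at 26 °C in Schneider medium. Cells were then stained with H2DCFDA (20 μM, 20 min, 26 °C, in HBSS) and read by flow cytometry. Results are fold ROS increase versus control, mean ± SE of three experiments.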

Leishmania amazonensis [6] = test: Induction of intracellular ROS generation in Leishmania amazonensis MHOM/BR/75/LTB0016 promastigotes at 96 uM incubated for 24 hrs in presence of GSH by H2DCFDA dye based assay; type: functional, organism-based; in short: as §4
Leishmania amazonensis [7] = test: Induction of ultrastructural alterations in Leishmania amazonensis MHOM/BR/75/LTB0016 promastigotes assessed as cytoplasmic vacuolization at 12 uM incubated for 24 hrs by transmission electron microscopy
Leishmania amazonensis [8] = test: Induction of ultrastructural alterations in Leishmania amazonensis MHOM/BR/75/LTB0016 promastigotes assessed as washed-out appearance of mitochondria matrix and loss of cristae at 96 uM incubated for 24 hrs by transmission electron microscopy; type: functional, organism-based; in short: as §1
Leishmania amazonensis [9] = test: Antiparasitic activity against Leishmania amazonensis MHOM/BR/75/LTB0016 promastigotes assessed as inhibition of cellular proliferation incubated for 24 hrs by CFSE staining based flow cytometry; type: functional, organism-based
In short: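 Promastigotes (2.5 × 10^7 cells/mL) were washed in PBS and stained with 10 μM CFSE in PBS/0.1% albumin for 15 min at 26 °C. Staining was stopped with ice-cold medium. Cells were resuspended at 1.0 × 10^6 cells/mL with compound (3−96 μM) or 0.2% DMSO for 24 h at 26 °C. Fluorescence was read by flow cytometry. Histograms are representative of three experiments.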

Leishmania amazonensis [10] = test: Induction of ultrastructural alterations in Leishmania amazonensis MHOM/BR/75/LTB0016 promastigotes assessed as inner mitochondrial membrane damage with washed-out matrix appearance and decreased matrix electron density at 12 to 96 uM incubated for 24 hrs by transmission electron microscopy; type: functional, organism-based; in short: as §1
Leishmania amazonensis [11] = test: Induction of intracellular ROS generation in Leishmania amazonensis MHOM/BR/75/LTB0016 promastigotes incubated for 24 hrs by H2DCFDA dye based assay; type: functional, organism-based
In short: (§5)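 Promastigotes (5 × 10^6 cells/mL) were cultured 24 h at 26 °C with compound (3−96 μM) or vehicle, then resuspended in HBSS at 1 × 10^7 cells/mL. They were loaded with 20 μM H2DCFDA for 20 min at 26 °C and read by flow cytometry. Results are fold increase over control, mean ± SE of three experiments.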

Leishmania amazonensis [12] = test: Antiparasitic activity against Leishmania amazonensis MHOM/BR/75/LTB0016 promastigotes assessed as inhibition of cellular proliferation at 96 uM incubated for 24 hrs in presence of 300 uM GSSG by Neubauer chamber based assay; type: functional, organism-based; in short: as §2
Leishmania amazonensis [13] = test: Antiparasitic activity against Leishmania amazonensis MHOM/BR/75/LTB0016 promastigotes assessed as inhibition of cellular proliferation incubated for 24 hrs by Neubauer chamber based assay; type: functional, organism-based; in short: as §3
Leishmania amazonensis [14] = test: Induction of ultrastructural alterations in Leishmania amazonensis MHOM/BR/75/LTB0016 promastigotes assessed as appearance of endoplasmic profiles surrounding cellular structures and cytosolic vacuolization at 12 uM incubated for 24 hrs by transmission electron microscopy; type: functional, organism-based; in short: as §1
Leishmania amazonensis [15] = test: Antiparasitic activity against Leishmania amazonensis MHOM/BR/75/LTB0016 promastigotes assessed as inhibition of cellular proliferation at 96 uM incubated for 24 hrs in presence of 300 uM GSH by Neubauer chamber based assay; type: functional, organism-based; in short: as §2
Leishmania amazonensis [16] = test: Induction of intracellular ROS generation in Leishmania amazonensis MHOM/BR/75/LTB0016 promastigotes at 96 uM incubated for 24 hrs in presence of GSSG by H2DCFDA dye based assay; type: functional, organism-based; in short: as §4
Leishmania amazonensis [17] = test: Induction of intracellular ROS generation in Leishmania amazonensis MHOM/BR/75/LTB0016 promastigotes at 96 uM incubated for 24 hrs by H2DCFDA dye based assay; type: functional; in short: as §5
Leishmania amazonensis [18] = test: Induction of membrane potential depolarization in Leishmania amazonensis MHOM/BR/75/LTB0016 promastigotes assessed as reduction in mitochondrial membrane potential at 96 uM incubated for 24 hrs by JC1 dye based fluorescence assay; type: functional; conditions: MHOM/BR/75/LTB0016, 24 h
In short: (§6)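 Promastigotes (5 × 10^6 cells/mL) were treated for 24 h with compound (3−96 μM) or 0.2% DMSO, then resuspended in HBSS at 1 × 10^7 cells/mL. They were stained with JC-1 (10 μg/mL, 10 min, 26 °C) and washed twice. Emission was read at 590 and 530 nm (excitation 480 nm), and the 590/530 ratio gives relative ΔΨm. FCCP 20 μM for 20 min served as positive control. Mean ± SE of three experiments.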

Leishmania amazonensis [19] = test: Antiparasitic activity against Leishmania amazonensis MHOM/BR/75/LTB0016 promastigotes assessed as inhibition of cellular proliferation incubated for 48 hrs by CFSE staining based flow cytometry; type: functional, organism-based; conditions: MHOM/BR/75/LTB0016, 48 h
Leishmania amazonensis [20] = test: Induction of ultrastructural alterations in Leishmania amazonensis MHOM/BR/75/LTB0016 promastigotes assessed as extensive swelling of parasite mitochondria at 12 to 96 uM incubated for 24 hrs by transmission electron microscopy; type: functional, organism-based; in short: as §1
Leishmania amazonensis [21] = test: Induction of membrane potential depolarization in Leishmania amazonensis MHOM/BR/75/LTB0016 promastigotes assessed as reduction in mitochondrial membrane potential incubated for 24 hrs by JC1 dye based fluorescence assay; type: functional, organism-based; in short: as §6
Leishmania braziliensis = test: Induction of intracellular ROS generation in Leishmania braziliensis promastigotes at 500 uM incubated for 72 hrs by H2DCFDA dye based assay
Leishmania amazonensis [22] = test: Induction of membrane potential depolarization in Leishmania amazonensis MHOM/BR/75/LTB0016 promastigotes assessed as reduction in mitochondrial membrane potential at 20 uM incubated for 24 hrs by JC1 dye based fluorescence assay; conditions: MHOM/BR/75/LTB0016, 24 h, read-out: INH
Leishmania amazonensis [23] = test: Induction of intracellular ROS generation in Leishmania amazonensis MHOM/BR/75/LTB0016 promastigotes at 96 uM incubated for 48 hrs by H2DCFDA dye based assay; type: functional

## O=c1cc(-c2ccc(O)cc2)oc2cc(O)cc(O)c12 [APIGENIN]
Leishmania amazonensis [1]
  Activity: Active
Leishmania amazonensis [2]
  Activity: inactive
Leishmania amazonensis [3]
  inhibition at 96 µM: 75%
Leishmania amazonensis [4]
  Activity: Active
Leishmania amazonensis [5]
  Activity: inactive
Leishmania amazonensis [6]
  Activity: inactive
Leishmania amazonensis [7]
  Activity: Active
Leishmania amazonensis [8]
  Activity: Active
Leishmania amazonensis [9]
  inhibition: Dose-dependent effect
Leishmania amazonensis [10]
  Activity: Active
Leishmania amazonensis [11]
  Activity: Dose-dependent effect
Leishmania amazonensis [12]
  Activity: Active
Leishmania amazonensis [13]
  inhibition: Dose-dependent effect
Leishmania amazonensis [13]; MHOM/BR/75/LTB0016, 24 h
  pIC50: 4.63
Leishmania amazonensis [14]
  Activity: Active
Leishmania amazonensis [15]
  Activity: inactive
Leishmania amazonensis [16]
  Activity: Active
Leishmania amazonensis [17]
  fold change (FC): 2.9
Leishmania amazonensis [18]
  inhibition at 96 µM: 78.3%
Leishmania amazonensis [19]
  pIC50: 4.50
Leishmania amazonensis [20]
  Activity: Active
Leishmania amazonensis [21]
  Activity: Dose-dependent effect

## O=C(O[C@@H]1Cc2c(O)cc(O)cc2O[C@@H]1c1cc(O)c(O)c(O)c1)c1cc(O)c(O)c(O)c1 [EPIGALOCATECHIN GALLATE]
Leishmania braziliensis
  fold change (FC): 2.9

## N#CC(C#N)=NNc1ccc(OC(F)(F)F)cc1
Leishmania amazonensis [22]
  inhibition at 20 µM: 79.8%

## O=c1c(O)c(-c2ccc(O)c(O)c2)oc2cc(O)cc(O)c12 [QUERCETIN]
Leishmania amazonensis [23]
  fold change (FC): 4.4
